Laboratory results taken from ChEMBL document CHEMBL4251662, “Alkyl indole-based cannabinoid type 2 receptor tools: Exploration of linker and fluorophore attachment” (Eur J Med Chem, 2018).
Activity calls are given as the source filed them. No cut-off for these calls is given here.

How the values were obtained:
[1] = biological target: T1, Cannabinoid receptor 2 (Homo sapiens, UniProt P34972); test: Displacement of [3H]CP55,940 from N-terminal HA-tagged human CB2 receptor expressed in HEK293 cell membranes at 10 uM after 1 hr by microbeta scintillation counting method relative to control
Procedure, shortened: (§1)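 Single-point competition screen against [3H]CP55,940 in HEK293 cells over-expressing 3HA-tagged hCB2 or hCB1. Compounds giving more than 50% displacement went on to full concentration-response curves.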

[2] = biological target: T1, Cannabinoid receptor 2; test: Displacement of [3H]CP55,940 from N-terminal HA-tagged human CB2 receptor expressed in HEK293 cell membranes after 1 hr by microbeta scintillation counting method; conditions: read-out: Ki
[3] = biological target: T2, Cannabinoid receptor 1 (Homo sapiens, UniProt P21554); test: Displacement of [3H]CP55,940 from N-terminal HA-tagged human CB1 receptor expressed in HEK293 cell membranes at 10 uM after 1 hr by microbeta scintillation counting method relative to control; procedure, shortened: as §1
[4] = biological target: T2, Cannabinoid receptor 1; test: Displacement of [3H]CP55,940 from N-terminal HA-tagged human CB1 receptor expressed in HEK293 cell membranes after 1 hr by microbeta scintillation counting method; conditions: read-out: Ki
[5] = biological target: T1, Cannabinoid receptor 2; test: Agonist activity at N-terminal HA-tagged human CB2 receptor expressed in HEK293 cells transfected with YFP-Epac-RLuc assessed as decrease in forskolin-stimulated cAMP level by BRET assay; assay type: functional, cell-based
Procedure, shortened: (§2)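 BRET cAMP biosensor read-out in HEK293 cells expressing HA-tagged human CB1 or CB2, with forskolin stimulation (5 µM). Concentration-response curves; area-under-curve values normalised to forskolin alone = 100% and basal = 0%. EC50 taken for agonists and IC50 for inverse agonists. Mean of at least three independent experiments, each point in duplicate.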

[6] = biological target: T1, Cannabinoid receptor 2; test: Agonist activity at N-terminal HA-tagged human CB2 receptor expressed in HEK293 cells transfected with YFP-Epac-RLuc assessed as decrease in forskolin-stimulated cAMP level by BRET assay relative to control; assay type: functional, cell-based; procedure, shortened: as §2
[7] = biological target: T2, Cannabinoid receptor 1; test: Agonist activity at N-terminal HA-tagged human CB1 receptor expressed in HEK293 cells transfected with YFP-Epac-RLuc assessed as decrease in forskolin-stimulated cAMP level by BRET assay; assay type: functional, cell-based; procedure, shortened: as §2
[8] = biological target: T2, Cannabinoid receptor 1; test: Agonist activity at N-terminal HA-tagged human CB1 receptor expressed in HEK293 cells transfected with YFP-Epac-RLuc assessed as decrease in forskolin-stimulated cAMP level by BRET assay relative to control; assay type: functional, cell-based; procedure, shortened: as §2
[9] = biological target: T1, Cannabinoid receptor 2; test: Agonist activity at N-terminal HA-tagged human CB2 receptor expressed in HEK293 cells transfected with YFP-Epac-RLuc assessed as decrease in forskolin-stimulated cAMP level at 10 uM by BRET assay; assay type: functional, cell-based
Procedure, shortened: (§3)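 Single-concentration screen at 10 µM in CB receptor-expressing HEK293 cells, run with and without CP55,940 as reference agonist. Forskolin-stimulated cAMP read by BRET biosensor. A fall in cAMP is scored as agonism and a rise as inverse agonism.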

[10] = biological target: T2, Cannabinoid receptor 1; test: Agonist activity at N-terminal HA-tagged human CB1 receptor expressed in HEK293 cells transfected with YFP-Epac-RLuc assessed as decrease in forskolin-stimulated cAMP level at 10 uM by BRET assay; assay type: functional, cell-based; procedure, shortened: as §3
[11] = test system: HEK293; test: Effect on forskolin-stimulated cAMP level in HEK293 cells at 10 uM by BRET assay relative to control; assay type: ADME, cell-based; conditions: human, hek293, 10 µM
Procedure, shortened: (§4)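 Wild-type HEK293 cells lacking transfected receptor, tested at 10 µM and 1 µM. Forskolin-stimulated cAMP measured by BRET as a check that responses are receptor-mediated.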

[12] = test system: HEK293; test: Effect on forskolin-stimulated cAMP level in HEK293 cells at 1 uM by BRET assay relative to control; assay type: ADME, cell-based; conditions: human, hek293, 1 µM; procedure, shortened: as §4
[13] = biological target: Proprotein convertase subtilisin/kexin type 9 (Homo sapiens) (UniProt Q8NBP7); test: Inhibition of PCSK9 (unknown origin)
[14] = biological target: T3, Free fatty acid receptor 4 (Homo sapiens) (UniProt Q5NUL3); test: Agonist activity at GPR120 (unknown origin); assay type: functional
T3 sequence (whole entry): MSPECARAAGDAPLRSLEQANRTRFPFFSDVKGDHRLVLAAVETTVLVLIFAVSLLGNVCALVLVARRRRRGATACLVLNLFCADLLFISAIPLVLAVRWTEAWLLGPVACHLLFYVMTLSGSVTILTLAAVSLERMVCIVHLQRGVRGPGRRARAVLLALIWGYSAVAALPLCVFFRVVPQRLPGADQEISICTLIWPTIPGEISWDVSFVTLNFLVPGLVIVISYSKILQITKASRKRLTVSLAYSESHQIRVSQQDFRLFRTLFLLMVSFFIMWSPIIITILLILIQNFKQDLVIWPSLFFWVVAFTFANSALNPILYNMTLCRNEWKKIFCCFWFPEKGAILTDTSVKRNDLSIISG

[15] = biological target: Interleukin-17A (Homo sapiens) (UniProt Q16552); test: Inhibition of IL-17 (unknown origin) assessed as disruption of IL-17 protein-protein interaction
[16] = test system: Leishmania donovani; test: Growth inhibition of Leishmania donovani; assay type: functional, organism-based
[17] = biological target: Potassium voltage-gated channel subfamily KQT member 2 (Homo sapiens) (UniProt O43526); test: Agonist activity at KCNQ2 (unknown origin)
[18] = biological target: T4, Potassium voltage-gated channel subfamily KQT member 3 (Homo sapiens) (UniProt O43525); test: Agonist activity at KCNQ3 (unknown origin)
T4 sequence (whole entry): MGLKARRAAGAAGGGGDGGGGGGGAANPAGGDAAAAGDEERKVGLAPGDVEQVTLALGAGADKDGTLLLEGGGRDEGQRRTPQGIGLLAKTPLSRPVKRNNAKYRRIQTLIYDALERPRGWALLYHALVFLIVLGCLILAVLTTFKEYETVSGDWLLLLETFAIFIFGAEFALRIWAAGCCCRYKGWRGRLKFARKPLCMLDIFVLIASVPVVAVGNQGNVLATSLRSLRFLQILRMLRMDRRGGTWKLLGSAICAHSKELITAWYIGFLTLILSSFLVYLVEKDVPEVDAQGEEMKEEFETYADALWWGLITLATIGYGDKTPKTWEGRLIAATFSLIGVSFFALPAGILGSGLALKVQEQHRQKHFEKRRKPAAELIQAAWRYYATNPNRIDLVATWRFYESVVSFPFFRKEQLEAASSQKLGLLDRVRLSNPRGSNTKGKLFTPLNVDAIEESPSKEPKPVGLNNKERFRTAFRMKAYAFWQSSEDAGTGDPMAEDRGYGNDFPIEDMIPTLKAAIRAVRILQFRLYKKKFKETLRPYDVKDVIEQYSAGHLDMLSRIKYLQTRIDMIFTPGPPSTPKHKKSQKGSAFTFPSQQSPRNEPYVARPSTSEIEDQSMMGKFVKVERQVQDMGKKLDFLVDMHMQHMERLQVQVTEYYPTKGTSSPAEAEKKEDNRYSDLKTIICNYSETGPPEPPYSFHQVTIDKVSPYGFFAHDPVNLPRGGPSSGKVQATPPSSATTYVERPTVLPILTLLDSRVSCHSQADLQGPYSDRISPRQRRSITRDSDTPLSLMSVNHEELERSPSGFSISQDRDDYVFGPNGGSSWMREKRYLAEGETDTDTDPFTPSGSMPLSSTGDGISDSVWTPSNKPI

[19] = biological target: T5, Nicotinamide N-methyltransferase (Homo sapiens) (UniProt P40261); test: Inhibition of NNMT (unknown origin)
T5 sequence (whole entry): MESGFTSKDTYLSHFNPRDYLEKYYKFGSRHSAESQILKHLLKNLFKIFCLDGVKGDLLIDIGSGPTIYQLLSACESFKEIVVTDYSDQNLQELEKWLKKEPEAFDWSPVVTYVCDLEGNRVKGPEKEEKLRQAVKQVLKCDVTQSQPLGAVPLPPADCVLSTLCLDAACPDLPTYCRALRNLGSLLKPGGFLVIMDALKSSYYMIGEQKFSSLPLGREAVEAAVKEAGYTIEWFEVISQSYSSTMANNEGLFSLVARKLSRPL

[20] = biological target: T1, Cannabinoid receptor 2; test: Inverse agonist activity at N-terminal HA-tagged human CB2 receptor expressed in HEK293 cells transfected with YFP-Epac-RLuc assessed as increase in forskolin-stimulated cAMP level by BRET assay; assay type: functional, cell-based; procedure, shortened: as §2
[21] = biological target: T1, Cannabinoid receptor 2; test: Inverse agonist activity at N-terminal HA-tagged human CB2 receptor expressed in HEK293 cells transfected with YFP-Epac-RLuc assessed as increase in forskolin-stimulated cAMP level by BRET assay relative to control; assay type: functional, cell-based; procedure, shortened: as §2
[22] = biological target: T1, Cannabinoid receptor 2; test: Inverse agonist activity at N-terminal HA-tagged human CB2 receptor expressed in HEK293 cells transfected with YFP-Epac-RLuc assessed as increase in forskolin-stimulated cAMP level at 10 uM by BRET assay; assay type: functional, cell-based
[23] = biological target: T2, Cannabinoid receptor 1; test: Activity at N-terminal HA-tagged human CB1 receptor expressed in HEK293 cells transfected with YFP-Epac-RLuc assessed as effect on forskolin-stimulated cAMP level by BRET assay; assay type: functional, cell-based; procedure, shortened: as §2
[24] = biological target: T2, Cannabinoid receptor 1; test: Activity at N-terminal HA-tagged human CB1 receptor expressed in HEK293 cells transfected with YFP-Epac-RLuc assessed as effect on forskolin-stimulated cAMP level by BRET assay relative to control; assay type: functional, cell-based; procedure, shortened: as §2

T2 sequence (P21554 whole entry): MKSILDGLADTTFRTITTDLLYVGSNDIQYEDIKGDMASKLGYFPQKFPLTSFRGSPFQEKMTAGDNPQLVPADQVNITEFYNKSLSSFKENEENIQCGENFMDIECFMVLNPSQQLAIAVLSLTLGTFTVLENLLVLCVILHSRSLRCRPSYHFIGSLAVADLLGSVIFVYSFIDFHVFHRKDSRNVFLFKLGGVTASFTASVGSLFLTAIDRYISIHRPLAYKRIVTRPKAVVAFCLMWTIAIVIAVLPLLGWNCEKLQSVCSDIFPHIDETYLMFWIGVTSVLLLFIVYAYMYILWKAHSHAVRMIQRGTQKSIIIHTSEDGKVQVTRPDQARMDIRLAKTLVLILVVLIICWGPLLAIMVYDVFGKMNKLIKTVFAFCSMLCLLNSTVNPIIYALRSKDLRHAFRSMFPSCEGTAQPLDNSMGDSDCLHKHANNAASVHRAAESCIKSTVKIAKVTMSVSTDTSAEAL
T1 sequence (P34972 whole entry): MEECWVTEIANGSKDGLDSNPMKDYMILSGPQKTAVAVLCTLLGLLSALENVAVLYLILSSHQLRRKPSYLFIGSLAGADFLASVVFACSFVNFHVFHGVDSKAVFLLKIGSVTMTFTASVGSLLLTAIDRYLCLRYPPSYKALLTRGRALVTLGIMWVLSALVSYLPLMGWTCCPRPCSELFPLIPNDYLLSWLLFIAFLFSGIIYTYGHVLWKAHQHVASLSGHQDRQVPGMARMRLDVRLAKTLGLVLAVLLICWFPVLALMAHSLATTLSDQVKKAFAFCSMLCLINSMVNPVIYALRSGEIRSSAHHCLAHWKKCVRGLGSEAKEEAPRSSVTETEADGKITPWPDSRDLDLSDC
Sequence of Interleukin-17A (Homo sapiens) (Q16552 whole entry): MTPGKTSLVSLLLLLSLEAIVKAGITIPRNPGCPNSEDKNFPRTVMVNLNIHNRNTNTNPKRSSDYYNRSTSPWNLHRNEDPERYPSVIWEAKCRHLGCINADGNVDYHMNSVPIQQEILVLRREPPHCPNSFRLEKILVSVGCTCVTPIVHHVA
Sequence of Potassium voltage-gated channel subfamily KQT member 2 (Homo sapiens) (O43526 whole entry): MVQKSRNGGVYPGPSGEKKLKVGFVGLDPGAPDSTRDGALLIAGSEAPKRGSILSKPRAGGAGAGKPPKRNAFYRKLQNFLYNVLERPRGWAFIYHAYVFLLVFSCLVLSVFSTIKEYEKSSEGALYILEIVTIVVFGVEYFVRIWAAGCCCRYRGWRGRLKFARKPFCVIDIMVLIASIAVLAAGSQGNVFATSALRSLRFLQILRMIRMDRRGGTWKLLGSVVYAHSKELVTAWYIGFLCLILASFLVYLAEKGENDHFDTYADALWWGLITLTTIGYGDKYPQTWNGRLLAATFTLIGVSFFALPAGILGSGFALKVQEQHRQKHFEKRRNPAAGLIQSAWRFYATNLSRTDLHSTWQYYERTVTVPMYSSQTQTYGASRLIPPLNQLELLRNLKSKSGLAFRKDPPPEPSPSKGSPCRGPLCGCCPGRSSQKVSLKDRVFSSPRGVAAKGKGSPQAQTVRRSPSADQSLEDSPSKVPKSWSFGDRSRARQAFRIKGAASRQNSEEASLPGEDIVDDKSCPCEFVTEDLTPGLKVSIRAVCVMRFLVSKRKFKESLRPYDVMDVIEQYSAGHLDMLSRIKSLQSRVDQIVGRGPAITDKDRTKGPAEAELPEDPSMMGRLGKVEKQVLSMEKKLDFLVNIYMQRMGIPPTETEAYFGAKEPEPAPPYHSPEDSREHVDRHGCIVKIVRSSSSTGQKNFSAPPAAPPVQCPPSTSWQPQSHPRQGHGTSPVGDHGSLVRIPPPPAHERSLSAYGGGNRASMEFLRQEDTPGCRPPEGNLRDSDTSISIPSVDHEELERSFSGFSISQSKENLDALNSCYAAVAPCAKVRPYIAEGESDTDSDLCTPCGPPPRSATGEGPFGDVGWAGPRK
Sequence of Proprotein convertase subtilisin/kexin type 9 (Homo sapiens) (Q8NBP7 31-152 limits assumed): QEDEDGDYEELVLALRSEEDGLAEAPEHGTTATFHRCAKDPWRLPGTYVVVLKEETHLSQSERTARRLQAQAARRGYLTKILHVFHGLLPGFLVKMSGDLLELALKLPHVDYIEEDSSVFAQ
Sequence of Proprotein convertase subtilisin/kexin type 9 (Homo sapiens) (Q8NBP7 153-692 limits assumed): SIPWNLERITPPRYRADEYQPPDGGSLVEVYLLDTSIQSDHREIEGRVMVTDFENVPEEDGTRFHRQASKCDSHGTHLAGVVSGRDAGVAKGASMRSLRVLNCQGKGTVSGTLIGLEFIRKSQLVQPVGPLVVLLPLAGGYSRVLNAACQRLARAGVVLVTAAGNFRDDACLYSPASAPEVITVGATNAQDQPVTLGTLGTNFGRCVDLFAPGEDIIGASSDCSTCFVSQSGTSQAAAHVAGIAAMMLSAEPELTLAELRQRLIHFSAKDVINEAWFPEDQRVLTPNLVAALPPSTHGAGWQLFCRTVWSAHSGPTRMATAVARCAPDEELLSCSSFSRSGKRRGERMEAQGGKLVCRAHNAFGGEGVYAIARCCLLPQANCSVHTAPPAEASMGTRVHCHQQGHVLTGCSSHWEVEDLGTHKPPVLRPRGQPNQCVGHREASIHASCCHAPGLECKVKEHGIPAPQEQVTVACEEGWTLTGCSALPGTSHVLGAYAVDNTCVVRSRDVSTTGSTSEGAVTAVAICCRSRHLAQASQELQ

SMILES	inhibition [1] [%]	Ki [2] [nM]	inhibition [3] [%]	Ki [4] [nM]	Emax [8] [%]	Activity [10]	Activity [11] [%]	Activity [12] [%]	IC50 [20] [nM]	Emax [21] [%]	Activity [22]	other results
COc1ccc(C(=O)c2cn(CC3CCOCC3)c3ccc(O)cc23)cc1	> 50	120	> 50	1410	62.2	Active	109.6	105.5				EC50 [5]: 4.4 nM; Emax [6]: 65.7%; EC50 [7]: 62.9 nM; Activity [9]: Active; inhibition [13]: inactive; Activity [14]: inactive; inhibition [15]: inactive; growth inhibition (GI) [16]: inactive; Activity [17]: inactive; Activity [18]: inactive; inhibition [19]: inactive
COC(=O)CCCCOc1cccc2c(C(=O)c3ccc(OC)cc3)cn(CC3CCOCC3)c12	> 50	201	> 50	1580	77.8	Active	160.6	124.3	> 10000	166	Active	
COc1ccc(C(=O)c2cn(CC3CCOCC3)c3c(OCCCCC(=O)O)cccc23)cc1	> 50	1310	> 50	> 10000	82.5	Active	129.1	105.6	> 10000	124	Active	
COc1ccc(C(=O)c2cn(CC3CCOCC3)c3c(O)cccc23)cc1	> 50	53.9	> 50	3580	64.3	Active	135.3	104.3	272	190	Active	EC50 [7]: 632 nM; inhibition [13]: inactive; Activity [14]: inactive; inhibition [15]: inactive; growth inhibition (GI) [16]: inactive; Activity [17]: inactive; Activity [18]: inactive; inhibition [19]: inactive
Cc1ccc(Cn2nc(C(=O)N[C@@H]3C(C)(C)[C@@H]4CC[C@@]3(C)C4)cc2-c2ccc(Cl)c(C)c2)cc1							94.5	99.8		212		Activity [23]: inactive; Emax [24]: inactive
COc1ccc(C(=O)c2cn(CC3CCOCC3)c3c(OCCCCCCNC(C)=O)cccc23)cc1	> 50	1970	> 50	3920	74.3	Active	128	114.8	> 10000	151	Active	
CCCOc1cccc2c(C(=O)c3ccc(OC)cc3)cn(CC3CCOCC3)c12	> 50	5.7	> 50	505			133.9	105.4	30.6	263	Active	Activity [23]: inactive; Emax [24]: inactive
